# High-throughput results (PubChem)
# Hits are enriched below; roughly 3.7% of the tested compounds scored in any of these assays.
# KCNQ1 act – potentiates or activates the human KCNQ1 potassium channel. P51787. CHO-K1 KCNQ1, thallium flux FluxOR fluorescence; hits give high values. B-score at 10 µM. 310,000 tested, 0.35% active;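 active means fluorescence ratio B-score, a plate-corrected score, at least three library SD, with initial intensity B-score within 5 SD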
#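 Test system: CHO-K1 cells stably expressing KCNQ1 / Medium: assay buffer / Also added: depolarizing K+/Tl+ stimulus, K2SO4 and Tl2SO4 each 12.5 mM in 5x stock / Incubation: 90 min dye loading and 20 min compound exposure, both at room temperature / Signal: thallium influx via FluxOR fluorescence, kinetic imaging / Evaluation: B score of baseline-normalized fluorescence ratio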
# KCNQ1 inh – inhibitors of human KCNQ1 potassium channel. P51787. CHO-K1 KCNQ1, FluxOR thallium flux fluorescence; hits give high values. B-score at 10 µM. 310,000 tested, 1.3% active;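 active means compounds whose thallium flux B-score, printed positive for inhibition, exceeds three library SD while starting fluorescence stays within three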;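 further: channel opened by potassium depolarization with thallium stimulus after 20 min compound exposure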
# KCNK3 inh – human KCNK3 channel inhibition, primary screen | O14649 | CHO-KCNK3 thallium flux, FluxOR fluorescence; hits give low values | B-score at 10 µM | 340,000 tested, 0.84% active;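 active means B-score under library mean minus 4 SD, starting fluorescence ratio at most library mean plus 5 SD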;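 further: more negative B-score means stronger inhibition of thallium flux through KCNK3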
# KCNK9 block – inhibitors of human KCNK9 two-pore domain potassium channel; HEK293 KCNK9, FluxOR thallium flux fluorescence; hits give low values; B-score at 10 µM; AID 488922; Q9NPC2; 310,000 tested, 1.2% active;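 active means ratio B-score over 3 SD below the library mean, with starting fluorescence within 5 SD of its mean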;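 further: negative B-score means less thallium flux so channel inhibition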
# hERG rescue – compounds protecting human hERG from proarrhythmic drug block. CHO-hERG, FluxOR thallium flux, dofetilide IC70 present. activation (rescue from dofetilide block), less the hit threshold, % at 10 µM. 310,000 tested, 0.51% active. AID 1511;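 active means activation above the mean of controls blocked by dofetilide plus 5 SD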;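 further: thallium influx through hERG after potassium depolarization seen as dye fluorescence rise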
# Target sequence (Q12809 whole entry, looked up): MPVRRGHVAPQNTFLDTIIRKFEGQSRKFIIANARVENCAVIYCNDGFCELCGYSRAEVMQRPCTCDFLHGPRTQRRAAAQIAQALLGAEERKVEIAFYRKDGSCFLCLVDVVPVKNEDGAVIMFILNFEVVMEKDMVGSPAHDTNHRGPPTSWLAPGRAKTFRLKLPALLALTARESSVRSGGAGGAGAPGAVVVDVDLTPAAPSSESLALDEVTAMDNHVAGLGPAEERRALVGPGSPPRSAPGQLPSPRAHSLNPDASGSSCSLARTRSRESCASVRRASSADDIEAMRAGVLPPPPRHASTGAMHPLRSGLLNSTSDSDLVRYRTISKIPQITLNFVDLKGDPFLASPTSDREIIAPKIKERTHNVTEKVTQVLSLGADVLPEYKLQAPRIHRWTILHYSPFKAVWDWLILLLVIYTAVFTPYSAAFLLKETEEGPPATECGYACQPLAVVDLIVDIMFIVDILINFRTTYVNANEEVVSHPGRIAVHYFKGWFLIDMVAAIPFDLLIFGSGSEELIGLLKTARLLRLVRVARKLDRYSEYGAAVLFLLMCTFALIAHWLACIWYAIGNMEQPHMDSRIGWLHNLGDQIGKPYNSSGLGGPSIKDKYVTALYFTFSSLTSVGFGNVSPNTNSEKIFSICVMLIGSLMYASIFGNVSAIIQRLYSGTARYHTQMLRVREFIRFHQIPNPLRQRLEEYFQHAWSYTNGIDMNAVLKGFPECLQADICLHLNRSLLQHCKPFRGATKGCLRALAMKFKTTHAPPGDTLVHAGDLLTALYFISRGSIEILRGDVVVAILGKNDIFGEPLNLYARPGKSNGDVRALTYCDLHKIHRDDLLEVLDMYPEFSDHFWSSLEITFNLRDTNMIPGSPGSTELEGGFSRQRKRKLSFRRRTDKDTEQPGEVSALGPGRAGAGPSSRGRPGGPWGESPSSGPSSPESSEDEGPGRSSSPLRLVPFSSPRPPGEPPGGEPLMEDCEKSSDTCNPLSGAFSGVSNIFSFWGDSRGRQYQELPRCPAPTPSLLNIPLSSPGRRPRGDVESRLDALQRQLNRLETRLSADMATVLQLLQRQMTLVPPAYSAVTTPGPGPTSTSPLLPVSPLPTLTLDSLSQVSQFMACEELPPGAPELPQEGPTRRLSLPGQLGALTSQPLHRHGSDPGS
# Kir21 inh – inhibitors of mouse Kir2.1 inward-rectifier potassium channel. P35561. HEK293-Kir2.1, FluxOR thallium flux fluorescence; hits give low values. B-score at 10 µM. 310,000 tested, 0.85% active. AID 1672;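 active means fluorescence ratio B-score at or below minus 3 SD of library scores, with starting-brightness B-score within 2 SD, cut at about -4.2 in these data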;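 further: channel flux triggered by added potassium and thallium sulfate stimulus; B-score of peak minus minimum fluorescence over baseline after thallium stimulus; more negative B-score means stronger Kir2.1 block with less thallium influx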
# An asterisk follows results filed as active; i = inactive; . = no result given.
SMILES,KCNQ1 act,KCNQ1 inh,KCNK3 inh,KCNK9 block,hERG rescue,Kir21 inh
CN(C)/C=N/c1c(C#N)nnn1Cc1ccccc1,i,i,i,i,-2.5,0.65
CCCCOC(=O)c1ccc(NC(=O)/C=C/c2cccs2)cc1,i,13*,i,i,-13.5,-0.2
CCc1nc(SCC(=O)Nc2nnc(CC)s2)c2c(C)c(C)sc2n1,i,i,i,i,-1.1,1.41
Cc1ccc(OCc2cc(C(=O)N3CCN(CC(=O)NC(C)C)CC3)no2)cn1,i,i,i,i,-6.8,-0.84
Cc1cc(=O)[nH]c(SCC(=O)NCCC2=CCCCC2)n1,i,i,i,i,-13.6,2.09
O=C1ON=C(c2ccccc2)/C1=C/c1ccco1,i,7*,i,i,-24.0,-0.46
CC1(C)CCC(=O)N2CC[C@H]3C[C@H](OC(=O)Nc4ccc5c(c4)OCO5)C[C@@H]1[C@H]32,i,i,i,-8.04*,-8.8,-1.37
CC(=O)Nc1ccc2c(c1)C(N1CC3CCC(CC3)C1)c1ccccc1-2 (configuration not stated),.,.,-10.5*,.,.,.
CCn1c(=O)c2cc(C(=O)N(C)c3cc(C)ccc3OC)sc2c2ccccc21,i,i,i,-15.3*,-13.4,-0.93
O=[N+]([O-])c1cccc(/C=N/Nc2nc(N3CCOCC3)nc(N3CCOCC3)n2)c1,i,i,i,i,-9.3,-1.2
COc1ccc(/C(N)=N/OC(=O)c2ccc3c(c2)OCO3)cc1OC,i,i,i,i,5.9*,1.53
CCOc1cccc(=O)c2c(C)n(-c3ccc(C(=O)O)cc3)c(C)c12,i,i,i,i,4.8*,-0.41
CC1CCCCN1C(=O)COc1ccc(F)cc1 (configuration not stated),i,i,i,i,-10.4,1.11
CCOC(=O)C1=C(CSc2nc3c(cc2C#N)CCC3)OC(N)=C(C#N)C1c1ccccc1 (configuration not stated),i,i,i,-6.73*,-9.1,0.12
COc1ccc(C(=O)CN2C(=O)NC3(CCc4ccccc43)C2=O)cc1 (configuration not stated),i,i,i,i,-11.1,-0.27
CCn1c(COc2ccc(C)cc2)nnc1SCC(=O)C(C)(C)C,i,i,i,i,-0.1,-2.74
CSc1ccc(-c2cccc([N+](=O)[O-])c2)nn1,i,i,i,i,-21.8,0.36
COc1cc(/C=C/c2nc(N)nc(-c3ccccc3O)n2)cc(OC)c1OC,i,i,i,-7.69*,-12.8,-1.18
Cc1cc(C)nc(SCc2nc(N)nc(-c3ccccc3O)n2)n1,i,i,i,i,-12.7,-1.25
O=C(Nc1cccc2ccccc12)N1CCN(c2ccc(F)cc2)CC1,i,i,i,i,-0.7,1.29
Fc1ccc(C2CC(c3ccco3)=NN2c2ccccc2)cc1 (configuration not stated),i,7*,i,-7.91*,-16.6,0.58
CN(C)c1ccc(N=Nc2ccccc2C(=O)OCC(=O)N2CCCC2)cc1,i,i,i,i,-5.6,0.4
O=C(Nc1ccc(N2CCOCC2)cc1)c1ccc(Br)o1,i,i,i,i,-7.8,0.86
Cn1c(=O)c2nc3ccccc3nc2n(C)c1=O,10*,i,i,i,-19.2,-1.61
OC(CNCCc1ccc(Cl)cc1)COc1cc(Cl)ccc1Cl (configuration not stated),i,9*,i,i,-17.0,-13.8*
SMILES,KCNQ1 act,KCNQ1 inh,KCNK3 inh,KCNK9 block,hERG rescue,Kir21 inh
O=C(CSc1cccc[n+]1[O-])NC1CCCCC1,.,.,i,.,.,.
O=C(NC(=S)Nc1ncc(Br)cc1Br)c1ccccc1,7*,i,i,i,0.8,1.49
COc1ccc(OCCOC(=O)CNS(=O)(=O)c2ccc(SC)c([N+](=O)[O-])c2)cc1,i,i,i,i,-4.8,1.7
CC12CCC(C(=O)NCc3ccc4c(c3)OCO4)(CC1=O)C2(C)C (configuration not stated),i,i,i,i,5.3*,2.2
Cn1c(SCC(=O)N2CCOCC2)nc2cccnc21,i,i,i,i,4.8*,0.2
CCN(CC)S(=O)(=O)c1ccc(N2CCOCC2)c(NC(=O)C2CC2)c1,i,i,i,i,-14.9,0.06
